From ChEMBL document CHEMBL2375208, “Structural, kinetic, and pharmacodynamic mechanisms of D-amino acid oxidase inhibition by small molecules” (J Med Chem, 2013)
The source made the active and inactive calls. The calls are words filed in the database; no cut-off is given here.

Tests used:
D-amino-acid oxidase [1] = target: T1, D-amino-acid oxidase (Homo sapiens, UniProt P14920); assay: Binding affinity to human recombinant DAAO at 600 nm spectral modification by spectrophotometric analysis in presence of FAD
Outline: (§1)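 Purified human recombinant DAAO holoenzyme (His-tagged construct expressed in E. coli, purified by nickel column and size exclusion) was titrated in its oxidized state with increasing inhibitor concentrations, without substrate turnover. Ligand-induced changes in the FAD visible absorption spectrum were read at the stated wavelength. Kd and SE came from nonlinear regression of absorbance-change saturation curves. Changes above 500 nm indicate a charge-transfer complex.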

D-amino-acid oxidase [2] = target: T1, D-amino-acid oxidase; assay: Binding affinity to human recombinant DAAO at 440 nm spectral modification by spectrophotometric analysis in presence of FAD; outline: as §1
D-amino-acid oxidase [3] = target: T1, D-amino-acid oxidase; assay: Binding affinity to human recombinant DAAO at 492 nm spectral modification by spectrophotometric analysis in presence of FAD
Outline: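 Purified human recombinant DAAO, E. coli-expressed and purified on a nickel column then size exclusion, was titrated in the oxidized (holoenzyme) state with rising inhibitor concentrations up to saturation, without substrate turnover. Ligand-induced changes in the FAD visible absorption spectrum were followed. Kd with SE came from nonlinear regression of saturation curves of absorbance change against inhibitor concentration.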

D-amino-acid oxidase [4] = target: T1, D-amino-acid oxidase; assay: Competitive inhibition of human recombinant DAAO by Michaelis-Menten plot analysis in presence of D-serine
D-amino-acid oxidase [5] = target: T1, D-amino-acid oxidase; assay: Competitive inhibition of human recombinant DAAO after 1 hr by coupled enzyme assay in presence of D-serine
D-amino-acid oxidase [6] = target: T1, D-amino-acid oxidase; assay: Binding affinity to human recombinant DAAO by stopped flow spectrophotometric analysis in presence of FAD
D-amino-acid oxidase [7] = target: T2, D-amino-acid oxidase (Sus scrofa, UniProt P00371); assay: Binding affinity to pig kidney DAAO using D-alanine as substrate
D-amino-acid oxidase [8] = target: T1, D-amino-acid oxidase; assay: Binding affinity to human recombinant DAAO at 520 nm spectral modification by spectrophotometric analysis in presence of FAD
D-amino-acid oxidase [9] = target: T1, D-amino-acid oxidase; assay: Binding affinity to human recombinant DAAO at 490 nm spectral modification by spectrophotometric analysis in presence of FAD
Rattus norvegicus [10] = assay: Inhibition of DAAO in ip dosed Sprague-Dawley rat assessed as cerebellum concentration of compound required for 50% accumulation of D-serine after 6 hrs by LC/MS/MS analysis; format: functional, organism-based
Outline: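 Rats received different ip doses. Cerebellum D-serine and inhibitor concentrations were measured 6 h later. EC50 was the inhibitor concentration at half-maximal D-serine increase, from a sigmoidal dose–response fit.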

Rattus norvegicus [11] = assay: Metabolic stability in Sprague-Dawley rat at 3 to 10 mg/kg, po/10 mg/kg, ip by LC/MS/MS analysis; format: ADME, organism-based; parameters: dose 3-10 mg/kg, route intraperitoneal; conditions: in vivo
[12] = Drug uptake in C57BL/6 mouse cerebellum at 12 mg/kg, ip administered every 2 hrs by LC/MS/MS analysis; format: ADME, organism-based; parameters: dose 12 mg/kg, route intraperitoneal; conditions: read-out: Drug uptake
Outline: (§2)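 Male C57BL/6 mice (20–30 g) were dosed ip in 50 mM phosphate buffer at 5 mL/kg, with controls given vehicle only. Regimens were 12 mg/kg once or repeated at 2, 4 and 6 h, 30 mg/kg, or 125 mg/kg. Mice were killed at set times. Cerebellar inhibitor and D-serine were measured in the same samples, D-serine by chiral LC/MS/MS. Initial rate was the slope over 0–2 h.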

[13] = Drug uptake in C57BL/6 mouse cerebellum at 12 mg/kg, ip after 2 hrs by LC/MS/MS analysis; format: ADME, organism-based; parameters: dose 12 mg/kg, route intraperitoneal; conditions: read-out: Drug uptake; outline: as §2
D-amino-acid oxidase [14] = target: T1, D-amino-acid oxidase; assay: Inhibition of DAAO (unknown origin)
Mus musculus [15] = species on record: Mus musculus; conditions: C57BL/6, Cerebellum, 12 mg/kg
D-amino-acid oxidase [16] = target: T1, D-amino-acid oxidase; assay: Binding affinity to human recombinant DAAO at 496 nm spectral modification by spectrophotometric analysis in presence of FAD; outline: as §1
D-amino-acid oxidase [17] = target: T1, D-amino-acid oxidase; assay: Binding affinity to human recombinant DAAO at 443 nm spectral modification by spectrophotometric analysis in presence of FAD; outline: as §1
D-amino-acid oxidase [18] = target: T1, D-amino-acid oxidase; assay: Binding affinity to human recombinant DAAO at 498 nm spectral modification by spectrophotometric analysis in presence of FAD
Outline: (§3)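 Oxidized holoenzyme of purified human recombinant DAAO, titrated with increasing inhibitor in the absence of substrate. Ligand-induced changes in the FAD visible absorption spectrum were read at fixed wavelengths. Kd and SE came from nonlinear regression of saturation of the absorbance change.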

D-amino-acid oxidase [19] = target: T1, D-amino-acid oxidase; assay: Binding affinity to human recombinant DAAO at 444 nm spectral modification by spectrophotometric analysis in presence of FAD; outline: as §3
D-amino-acid oxidase [20] = target: T1, D-amino-acid oxidase; assay: Binding affinity to human recombinant DAAO at 395 nm spectral modification by spectrophotometric analysis in presence of FAD; outline: as §3
D-amino-acid oxidase [21] = target: T1, D-amino-acid oxidase; assay: Binding affinity to human recombinant DAAO at 362 nm spectral modification by spectrophotometric analysis in presence of FAD; outline: as §3
[22] = Drug uptake in C57BL/6 mouse cerebellum at 125 mg/kg, ip after 3 hrs by LC/MS/MS analysis; format: ADME, organism-based; parameters: dose 125 mg/kg, route intraperitoneal; conditions: read-out: Drug uptake; outline: as §2
Mus musculus [23] = assay: Inhibition of DAAO in C57BL/6 mouse assessed as increase in rate of D-serine accumulation in cerebellum at 125 mg/kg, ip by LC/MS/MS analysis; format: functional, organism-based; parameters: dose 125 mg/kg; outline: as §2
[24] = Drug uptake in C57BL/6 mouse cerebellum at 30 mg/kg, ip after 6 hrs by LC/MS/MS analysis; format: ADME, organism-based; parameters: dose 30 mg/kg, route intraperitoneal; conditions: read-out: Drug uptake; outline: as §2
D-amino-acid oxidase [25] = target: T2, D-amino-acid oxidase; assay: Competitive inhibition of pig kidney DAAO in presence of D-alanine
D-amino-acid oxidase [26] = target: T1, D-amino-acid oxidase

T1 sequence (P14920 whole entry): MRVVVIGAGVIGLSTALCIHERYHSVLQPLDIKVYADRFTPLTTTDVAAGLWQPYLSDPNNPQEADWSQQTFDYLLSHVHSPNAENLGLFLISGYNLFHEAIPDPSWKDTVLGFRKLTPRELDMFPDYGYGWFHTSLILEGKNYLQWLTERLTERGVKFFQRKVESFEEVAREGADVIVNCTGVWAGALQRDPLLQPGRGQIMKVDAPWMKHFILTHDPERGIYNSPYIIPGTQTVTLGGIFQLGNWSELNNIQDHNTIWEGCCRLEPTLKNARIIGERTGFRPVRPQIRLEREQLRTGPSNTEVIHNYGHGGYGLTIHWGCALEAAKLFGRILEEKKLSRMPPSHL
T2 sequence (P00371 whole entry): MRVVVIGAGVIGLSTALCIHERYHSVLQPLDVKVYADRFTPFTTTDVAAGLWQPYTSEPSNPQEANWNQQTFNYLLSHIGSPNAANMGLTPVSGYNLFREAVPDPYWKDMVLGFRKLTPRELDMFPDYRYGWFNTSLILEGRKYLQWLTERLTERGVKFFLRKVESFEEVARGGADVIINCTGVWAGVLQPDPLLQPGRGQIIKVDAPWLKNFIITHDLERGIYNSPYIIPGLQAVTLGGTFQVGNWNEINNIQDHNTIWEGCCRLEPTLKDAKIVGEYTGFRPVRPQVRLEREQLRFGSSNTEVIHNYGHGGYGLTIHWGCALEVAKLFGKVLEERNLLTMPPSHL

`O=C(O)c1cc2occ(CCc3ccccc3)c2[nH]1` showed a Kd (D-amino-acid oxidase [1]) of 3200 nM, a Kd (D-amino-acid oxidase [2]) of 4800 nM and a Kd (D-amino-acid oxidase [3]) of 3700 nM. For the same compound, the Ki (D-amino-acid oxidase [4]) was 190 nM, the IC50 (D-amino-acid oxidase [5]) was 219 nM and the Kd (D-amino-acid oxidase [6]) was 6000 nM.

Compound `O=C(O)c1ccc[nH]1` has a Kd (D-amino-acid oxidase [7]) of 26000 nM.

For `O=C(O)c1cc2sccc2[nH]1`, the Kd (D-amino-acid oxidase [8]) was 2500 nM, the Kd (D-amino-acid oxidase [9]) was 130 nM and the EC50 (Rattus norvegicus [10]) was 500 nM. The Stability (Rattus norvegicus [11]) was “Unstable”, the concentration at 2 h [12] was greater than 1000 nM and the concentration at 2 h [13] was less than 1000 nM. The Ki (D-amino-acid oxidase [4]) was 3.5 nM, the IC50 (D-amino-acid oxidase [5]) was 5.37 nM and the Kd (D-amino-acid oxidase [6]) was 7000 nM. For the same compound, the IC50 (D-amino-acid oxidase [14]) was 5.37 nM and the inhibition (Mus musculus [15]) was “Active”.

`O=c1oc2ccccc2cc1O` [3-HYDROXYCOUMARIN] gave a Kd (D-amino-acid oxidase [16]) of 5600 nM, a Kd (D-amino-acid oxidase [17]) of 4000 nM and a Ki (D-amino-acid oxidase [4]) of 13 nM. It also gave an IC50 (D-amino-acid oxidase [5]) of 34.7 nM and a Kd (D-amino-acid oxidase [6]) of 6300 nM.

Compound `Oc1noc2cc(Cl)c(Cl)cc12` has a Kd (D-amino-acid oxidase [18]) of 4200 nM, a Kd (D-amino-acid oxidase [19]) of 4200 nM and a Kd (D-amino-acid oxidase [20]) of 4000 nM. For the same compound, the Kd (D-amino-acid oxidase [21]) was 3600 nM, the EC50 (Rattus norvegicus [10]) was 1500 nM and the concentration at 3 h [22] was less than 1000 nM. The inhibition (Mus musculus [23]) was “Active”, the Ki (D-amino-acid oxidase [4]) was 1.7 nM and the IC50 (D-amino-acid oxidase [5]) was 3.09 nM. It also gave a Kd (D-amino-acid oxidase [6]) of 1900 nM.

Work on `O=C(O)c1cc(CCc2ccc(Cl)cc2)c[nH]1` yielded a concentration at 6 h [24] greater than 1000 nM.

With `O=C(O)c1cc2ccccc2[nH]1` [INDOLE-2-CARBOXYLIC ACID] the Ki (D-amino-acid oxidase [25]) was 3400 nM.

`O=C(O)c1ccccc1` [BENZOIC ACID] gave a Kd (D-amino-acid oxidase [3]) of 2200 nM, a Ki (D-amino-acid oxidase [4]) of 2000 nM and an IC50 (D-amino-acid oxidase [5]) of 2090 nM. It also gave a Kd (D-amino-acid oxidase [6]) of 2300 nM and a Kd (D-amino-acid oxidase [26]) of 9000 nM.
